Measured values as given in ChEMBL document CHEMBL3286209, “Synthesis and biological activities of novel pleuromutilin derivatives with a substituted thiadiazole moiety as potent drug-resistant bacteria inhibitors” (J Med Chem, 2014).
≈ marks a conversion by molar mass, not a printed value.

Assays:
Format in all cases: functional
Escherichia coli [1] = test: Antibacterial activity against Escherichia coli at 160 ug/ml after 24 hrs by Oxford cup assay; details: read-out: IZ
How it was run: (§1)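 Oxford cup diffusion: saline inoculum set by McFarland standard, spread on nutrient agar plates. […] Inhibition zone measured after 24 h at 37 °C; triplicate.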

Escherichia coli [2] = test: Antibacterial activity against Escherichia coli at 320 ug/ml after 24 hrs by Oxford cup assay; details: read-out: IZ; how it was run: as §1
Streptococcus agalactiae [3] = test: Antibacterial activity against Streptococcus agalactiae at 160 ug/ml after 24 hrs by Oxford cup assay; details: read-out: IZ; how it was run: as §1
Staphylococcus aureus [4] = test: Antibacterial activity against methicillin-resistant Staphylococcus aureus at 160 ug/ml after 24 hrs by Oxford cup assay; details: read-out: IZ
How it was run: (§2)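 Oxford cup diffusion using clinical isolates. Inocula are made in 0.9% saline to a McFarland standard and spread on nutrient agar. […] Inhibition zone diameter is measured after 24 h at 37 °C. Run in triplicate.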

[5] = system: Staphylococcus epidermidis; test: Antibacterial activity against methicillin-resistant Staphylococcus epidermidis at 320 ug/ml after 24 hrs by Oxford cup assay; details: read-out: IZ; how it was run: as §2
Staphylococcus aureus [6] = test: Antibacterial activity against methicillin-resistant Staphylococcus aureus after 48 hrs by agar dilution method
How it was run: (§3)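 Agar dilution per NCCLS using clinical isolates. Compound DMSO/water solutions are 2-fold serially diluted in water, then mixed 1:10 into hot Mueller–Hinton agar. Inocula come from blood slants, adjusted to about 10⁵−10⁶ cfu/mL in 0.90% saline, and spotted at 10 μL. Plates incubated at 36.5 °C for 48 h. MIC is the lowest concentration giving complete growth inhibition. Run in triplicate at pH 7.40.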

Escherichia coli [7] = test: Antibacterial activity against Escherichia coli after 48 hrs by agar dilution method
How it was run: (§4)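 Agar dilution per NCCLS on Mueller–Hinton agar; compound in DMSO/water, 2-fold serial dilutions in distilled water, 2 mL dilution mixed into 18 mL hot agar. Clinical isolates from blood slants, adjusted to about 10⁵−10⁶ cfu/mL in 0.90% saline; 10 μL spotted. Incubated 36.5 °C for 48 h; MIC = lowest concentration giving complete growth inhibition. Triplicate runs.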

Streptococcus agalactiae [8] = test: Antibacterial activity against Streptococcus agalactiae at 320 ug/ml after 24 hrs by Oxford cup assay; details: read-out: IZ; how it was run: as §1
[9] = system: Staphylococcus epidermidis; test: Antibacterial activity against methicillin-resistant Staphylococcus epidermidis after 48 hrs by agar dilution method; how it was run: as §3
[10] = system: Staphylococcus epidermidis; test: Antibacterial activity against methicillin-resistant Staphylococcus epidermidis at 160 ug/ml after 24 hrs by Oxford cup assay; details: read-out: IZ; how it was run: as §2
Staphylococcus aureus [11] = test: Antibacterial activity against methicillin-resistant Staphylococcus aureus at 320 ug/ml after 24 hrs by Oxford cup assay; details: read-out: IZ; how it was run: as §2
Streptococcus agalactiae [12] = test: Antibacterial activity against Streptococcus agalactiae after 48 hrs by agar dilution method; how it was run: as §4

| SMILES | zone of inhibition at 160 µg/mL (Escherichia coli [1]) | zone of inhibition at 320 µg/mL (Escherichia coli [2]) | zone of inhibition at 160 µg/mL (Streptococcus agalactiae [3]) | zone of inhibition at 160 µg/mL (Staphylococcus aureus [4]) | zone of inhibition at 320 µg/mL [5] | MIC (Staphylococcus aureus [6]) | MIC (Escherichia coli [7]) | zone of inhibition at 320 µg/mL (Streptococcus agalactiae [8]) | MIC [9] | zone of inhibition at 160 µg/mL [10] | zone of inhibition at 320 µg/mL (Staphylococcus aureus [11]) | MIC (Streptococcus agalactiae [12]) |
| --- | --- | --- | --- | --- | --- | --- | --- | --- | --- | --- | --- | --- |
| C=C[C@]1(C)C[C@@H](OC(=O)CSc2nnc(NC(=O)c3ccccc3Cl)s2)[C@]2(C)[C@H](C)CC[C@]3(CCC(=O)[C@H]32)[C@@H](C)[C@@H]1O | 0 mm | 10.3 mm | 12.7 mm | 12.2 mm | 12.6 mm | 2 µg/mL (≈ 3.16 µM) | ≥ 64 µg/mL | 15.5 mm | 8 µg/mL (≈ 12.7 µM) | 11.9 mm | 15 mm | 2 µg/mL (≈ 3.16 µM) |
| C=C[C@]1(C)C[C@@H](OC(=O)CSc2nnc(NC(=O)c3cccc(Cl)c3)s2)[C@]2(C)[C@H](C)CC[C@]3(CCC(=O)[C@H]32)[C@@H](C)[C@@H]1O | 11.7 mm | 12.6 mm | 12.7 mm | 13.4 mm | 15 mm | 2 µg/mL (≈ 3.16 µM) | 32 µg/mL (≈ 50.6 µM) | 13.5 mm | 2 µg/mL (≈ 3.16 µM) | 12.9 mm | 14.7 mm | 2 µg/mL (≈ 3.16 µM) |
| C=C[C@]1(C)C[C@@H](OC(=O)CSc2nnc(NC(=O)c3ccc(Cl)cc3)s2)[C@]2(C)[C@H](C)CC[C@]3(CCC(=O)[C@H]32)[C@@H](C)[C@@H]1O | 0 mm | 10 mm | 11.4 mm | 11.9 mm | 14.1 mm | 4 µg/mL (≈ 6.33 µM) | ≥ 64 µg/mL | 13.4 mm | 4 µg/mL (≈ 6.33 µM) | 11.3 mm | 13.7 mm | 4 µg/mL (≈ 6.33 µM) |
| C=C[C@]1(C)C[C@@H](OC(=O)CSc2nnc(NC(=O)c3ccccc3OC)s2)[C@]2(C)[C@H](C)CC[C@]3(CCC(=O)[C@H]32)[C@@H](C)[C@@H]1O | 9.96 mm | 11.5 mm | 11.3 mm | 12.2 mm | 14.2 mm | 1 µg/mL (≈ 1.59 µM) | 16 µg/mL (≈ 25.5 µM) | 13.4 mm | 2 µg/mL (≈ 3.19 µM) | 11.9 mm | 14.8 mm | 4 µg/mL (≈ 6.37 µM) |
| C=C[C@]1(C)C[C@@H](OC(=O)CSc2nnc(NC(=O)c3cccc(OC)c3)s2)[C@]2(C)[C@H](C)CC[C@]3(CCC(=O)[C@H]32)[C@@H](C)[C@@H]1O | 9.02 mm | 10.9 mm | 11.7 mm | 11.4 mm | 13.8 mm | 8 µg/mL (≈ 12.7 µM) | ≥ 64 µg/mL | 12.8 mm | 4 µg/mL (≈ 6.37 µM) | 12.3 mm | 13.1 mm | 8 µg/mL (≈ 12.7 µM) |
| C=C[C@]1(C)C[C@@H](OC(=O)CSc2nnc(NC(=O)c3ccc(OC)cc3)s2)[C@]2(C)[C@H](C)CC[C@]3(CCC(=O)[C@H]32)[C@@H](C)[C@@H]1O | 10.7 mm | 11.2 mm | 11.5 mm | 12.2 mm | 14.4 mm | 2 µg/mL (≈ 3.19 µM) | 32 µg/mL (≈ 51 µM) | 14.3 mm | 2 µg/mL (≈ 3.19 µM) | 9.52 mm | 15.5 mm | 2 µg/mL (≈ 3.19 µM) |
| C=C[C@]1(C)C[C@@H](OC(=O)CSc2nnc(NC(=O)c3ccccc3N)s2)[C@]2(C)[C@H](C)CC[C@]3(CCC(=O)[C@H]32)[C@@H](C)[C@@H]1O | 10.1 mm | 11.3 mm | 12.4 mm | 12.9 mm | 15.2 mm | 4 µg/mL (≈ 6.53 µM) | 16 µg/mL (≈ 26.1 µM) | 13.8 mm | 2 µg/mL (≈ 3.26 µM) | 12.2 mm | 15.5 mm | 4 µg/mL (≈ 6.53 µM) |
| C=C[C@]1(C)C[C@@H](OC(=O)CSc2nnc(NC(=O)c3cccc(N)c3)s2)[C@]2(C)[C@H](C)CC[C@]3(CCC(=O)[C@H]32)[C@@H](C)[C@@H]1O | 12.7 mm | 13.7 mm | 17.4 mm | 17.5 mm | 17.8 mm | 0.25 µg/mL (≈ 0.408 µM) | 16 µg/mL (≈ 26.1 µM) | 18.4 mm | 0.5 µg/mL (≈ 0.816 µM) | 16.1 mm | 19.2 mm | 0.25 µg/mL (≈ 0.408 µM) |
| C=C[C@]1(C)C[C@@H](OC(=O)CSc2nnc(NC(=O)c3ccc(N)cc3)s2)[C@]2(C)[C@H](C)CC[C@]3(CCC(=O)[C@H]32)[C@@H](C)[C@@H]1O | 10.7 mm | 12.2 mm | 12.3 mm | 11.4 mm | 14.8 mm | 2 µg/mL (≈ 3.26 µM) | 16 µg/mL (≈ 26.1 µM) | 14 mm | 1 µg/mL (≈ 1.63 µM) | 12.1 mm | 13.2 mm | 2 µg/mL (≈ 3.26 µM) |
| C=C[C@]1(C)C[C@@H](OC(=O)CSc2nnc(NC(=O)CN(C)C)s2)[C@]2(C)[C@H](C)CC[C@]3(CCC(=O)[C@H]32)[C@@H](C)[C@@H]1O | 10.1 mm | 12 mm | 11.5 mm | 15.4 mm | 16 mm | 1 µg/mL (≈ 1.73 µM) | 32 µg/mL (≈ 55.3 µM) | 14.5 mm | 2 µg/mL (≈ 3.46 µM) | 14.3 mm | 17.6 mm | 2 µg/mL (≈ 3.46 µM) |
| C=C[C@]1(C)C[C@@H](OC(=O)CSc2nnc(NC(=O)CN(CC)CC)s2)[C@]2(C)[C@H](C)CC[C@]3(CCC(=O)[C@H]32)[C@@H](C)[C@@H]1O | 9.13 mm | 10.2 mm | 10.4 mm | 11 mm | 12.8 mm | 8 µg/mL (≈ 13.2 µM) | 64 µg/mL (≈ 105 µM) | 12.7 mm | 4 µg/mL (≈ 6.59 µM) | 11.5 mm | 12.3 mm | 8 µg/mL (≈ 13.2 µM) |
| C=C[C@]1(C)C[C@@H](OC(=O)CSc2nnc(NC(=O)CN3CCCC3)s2)[C@]2(C)[C@H](C)CC[C@]3(CCC(=O)[C@H]32)[C@@H](C)[C@@H]1O | 9.86 mm | 11.1 mm | 12.8 mm | 13.1 mm | 12.8 mm | 4 µg/mL (≈ 6.61 µM) | 32 µg/mL (≈ 52.9 µM) | 13.8 mm | 4 µg/mL (≈ 6.61 µM) | 10.5 mm | 13.2 mm | 2 µg/mL (≈ 3.31 µM) |
| C=C[C@]1(C)C[C@@H](OC(=O)CSc2nnc(NC(=O)CN3CCOCC3)s2)[C@]2(C)[C@H](C)CC[C@]3(CCC(=O)[C@H]32)[C@@H](C)[C@@H]1O | 0 mm | 11.9 mm | 10.9 mm | 13.4 mm | 10.8 mm | 1 µg/mL (≈ 1.61 µM) | ≥ 64 µg/mL | 13.2 mm | 8 µg/mL (≈ 12.9 µM) | 0 mm | 15.4 mm | 4 µg/mL (≈ 6.44 µM) |
| C=C[C@]1(C)C[C@@H](OC(=O)CSc2nnc(NC(=O)CN3CCN(C)CC3)s2)[C@]2(C)[C@H](C)CC[C@]3(CCC(=O)[C@H]32)[C@@H](C)[C@@H]1O | 10.6 mm | 11.2 mm | 11.2 mm | 11 mm | 13.1 mm | 8 µg/mL (≈ 12.6 µM) | 16 µg/mL (≈ 25.2 µM) | 12.6 mm | 4 µg/mL (≈ 6.31 µM) | 10.7 mm | 12 mm | 8 µg/mL (≈ 12.6 µM) |
| CC[C@]1(C)C[C@@H](OC(=O)CSc2nnc(N)[nH]2)[C@]2(C)[C@H](C)CC[C@]3(CCC(=O)[C@H]32)[C@@H](C)[C@@H]1O [AZAMULIN] | 16 mm | 17.2 mm | 17.2 mm | 16.5 mm | 17 mm | 0.5 µg/mL (≈ 1.04 µM) | 4 µg/mL (≈ 8.36 µM) | 18.9 mm | 0.5 µg/mL (≈ 1.04 µM) | 15.4 mm | 18 mm | 0.125 µg/mL (≈ 0.261 µM) |
